Test results published in ChEMBL document CHEMBL1130095, “Synthesis of analogs of 2-methoxyestradiol with enhanced inhibitory effects on tubulin polymerization and cancer cell growth” (J Med Chem, 1997).

What was measured:
Tubulin [1] = biological target: T1, Tubulin (Bos taurus, UniProt Q6B856+Q862L2+Q862F3); experiment: Evaluated for inhibition of tubulin polymerization.; type: functional
How it was run: (§1)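 Electrophoretically homogeneous bovine brain tubulin at 1.2 mg/mL (12 µM), preincubated at 26 °C with varying compound concentrations, then chilled on ice before GTP was added. Assembly was followed at 26 °C by turbidity at 350 nm, and the extent was read at 20 min. IC50 was derived graphically from at least two independent assays.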

[2] = biological target: Tubulin beta chain (Bos taurus) (UniProt Q6B856); experiment: Evaluated for % inhibition of colchicine binding to tubulin.; design: concentration or dose not given beside the values; conditions: concentration not given here
Chain of Tubulin beta chain (Bos taurus) (Q6B856 whole entry): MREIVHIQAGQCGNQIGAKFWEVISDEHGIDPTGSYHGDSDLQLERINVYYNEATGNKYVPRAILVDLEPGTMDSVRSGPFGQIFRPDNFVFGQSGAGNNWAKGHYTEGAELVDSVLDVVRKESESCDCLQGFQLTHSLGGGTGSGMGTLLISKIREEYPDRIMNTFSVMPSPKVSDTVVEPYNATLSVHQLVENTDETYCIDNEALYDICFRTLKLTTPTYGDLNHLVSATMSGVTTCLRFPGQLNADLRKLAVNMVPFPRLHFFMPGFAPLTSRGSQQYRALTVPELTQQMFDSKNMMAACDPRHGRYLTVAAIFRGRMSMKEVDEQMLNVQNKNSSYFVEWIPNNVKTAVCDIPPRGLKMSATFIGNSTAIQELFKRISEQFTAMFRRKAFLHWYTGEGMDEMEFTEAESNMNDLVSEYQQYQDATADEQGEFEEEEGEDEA
How it was run: (§2)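 Mixtures held 1.0 µM bovine brain tubulin (0.1 mg/mL), 5.0 µM [³H]colchicine and 50 µM inhibitor, incubated 10 min at 37 °C. Bound-colchicine inhibition is given as percent, from triplicate samples in each experiment.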

HOP-62 [3] = experiment: The In vitro cytotoxicity value is the concentration corresponding to 50% growth inhibition against HOP-62 (non small cell lung) cell line.; type: functional; conditions: Homo sapiens
SN12C [4] = experiment: In vitro cytotoxicity value corresponding to 50% growth inhibition against SN12C (renal) cell line.; type: functional; conditions: Homo sapiens
OVCAR-3 [5] = experiment: In vitro cytotoxicity value corresponding to 50% growth inhibition against OVCAR-3 (ovarian) cell line.; type: functional; conditions: Homo sapiens
[6] = system: Panel (Carcinoma cell lines); experiment: Mean graph midpoint for growth inhibition of all human cancer cell lines; type: functional
[7] = biological target: Estrogen receptor (Rattus norvegicus) (UniProt P06211+Q62986); experiment: Relative binding affinity for estrogen receptor using a tritium labeled estrogen as the tracer and immature rat uterine cytosol; type: protein assay; conditions: Uterus
How it was run: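 Competitive radiometric binding with a tritiated estrogen tracer and immature rat uterine cytosol as receptor source, incubated at 0 °C for 18 or 20 h. […] Coefficient of variation between replicate experiments is typically below 30%.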

SF-539 [8] = experiment: The In vitro cytotoxicity corresponding to 50% growth inhibition against […] (central nervous system) cell line.; type: functional; conditions: Homo sapiens
HCT-116 [9] = experiment: The In vitro cytotoxicity value is the concentration of the compound corresponding to 50% growth inhibition againstHCT-116 (colon) cell line.; type: functional; conditions: Homo sapiens
DU-145 [10] = experiment: The In vitro cytotoxicity value corresponding to 50% growth inhibition against DU-145 (prostate) cell line.; type: functional; conditions: Homo sapiens
MDA-MB-435 [11] = experiment: In vitro cytotoxicity value corresponding to 50% growth inhibition against MDA-MB-435 (breast) cell line.; type: functional; conditions: Homo sapiens
UACC-62 [12] = experiment: In vitro cytotoxicity value corresponding to 50% growth inhibition against UACC-62(melanoma) cell line.; type: functional; conditions: Homo sapiens
DU-145 [13] = experiment: In vitro cytotoxicity value is the concentration corresponding to 50% growth inhibition against DU-145 (prostate) cell line.; type: functional; conditions: Homo sapiens
UACC-62 [14] = experiment: In vitro cytotoxicity value is the concentration corresponding to 50% growth inhibition against UACC-62(melanoma) cell line.; type: functional; conditions: Homo sapiens
SF-539 [15] = experiment: In vitro cytotoxicity value is the concentration corresponding to 50% growth inhibition against […] (central nervous system) cell line.; type: functional; conditions: Homo sapiens
OVCAR-3 [16] = experiment: In vitro cytotoxicity value is the concentration corresponding to 50% growth inhibition against OVCAR-3 (ovarian) cell line.; type: functional; conditions: Homo sapiens
SN12C [17] = experiment: In vitro cytotoxicity value is the concentration corresponding to 50% growth inhibition against SN12C (renal) cell line.; type: functional; conditions: Homo sapiens
HOP-62 [18] = experiment: In vitro cytotoxicity value is the concentration corresponding to 50% growth inhibition against HOP-62(non small cell lung) cell line.; type: functional; conditions: Homo sapiens
HCT-116 [19] = experiment: In vitro cytotoxicity value is the concentration of the compound corresponding to 50% growth inhibition against HCT116 (colon) cell line.; type: functional; conditions: Homo sapiens
MDA-MB-435 [20] = experiment: In vitro cytotoxicity value is the concentration corresponding to 50% growth inhibition against MDA-MB-435 (breast) cell line.; type: functional; conditions: Homo sapiens
Tubulin [21] = biological target: T1, Tubulin; experiment: The compound was evaluated for inhibition of tubulin polymerization, which is purified from bovine brain; type: functional; how it was run: as §1
Tubulin (Bos taurus) = Tubulin (Bos taurus) (UniProt Q6B856+Q862L2+Q862F3); experiment: The compound was evaluated for inhibition of colchicine binding to tubulin.; type: protein assay; conditions: concentration not given here; how it was run: as §2

`COc1cc2c(cc1O)CC[C@@H]1[C@@H]2CC[C@]2(C)[C@@H](O)CC[C@@H]12` [2-METHOXYESTRADIOL] showed an IC50 (Tubulin [1]) of 3.1 µM, an inhibition [2] of 19% and a GI50 (HOP-62 [3]) of 0.7 µM. The GI50 (SN12C [4]) was 0.95 µM, the GI50 (OVCAR-3 [5]) was 0.21 µM and the GI50 [6] was 1.3 µM. The relative binding affinity (RBA) [7] was 0.245, the GI50 (SF-539 [8]) was 0.32 µM and the GI50 (HCT-116 [9]) was 0.47 µM. The GI50 (DU-145 [10]) was 1.8 µM, the GI50 (MDA-MB-435 [11]) was 0.08 µM and the GI50 (UACC-62 [12]) was 0.36 µM.
In the case of `C[C@]12CC[C@@H]3c4cc(OCC(F)(F)F)c(O)cc4C(=O)C[C@H]3[C@@H]1CC[C@@H]2O`, the GI50 (DU-145 [13]) is reported as 15 µM, the GI50 (UACC-62 [14]) is reported as 3.3 µM and the GI50 (SF-539 [15]) is reported as 5.1 µM. For the same compound, the GI50 (OVCAR-3 [16]) was 3.5 µM, the GI50 (SN12C [17]) was 24 µM and the GI50 [6] was 9.8 µM. It also gave a GI50 (HOP-62 [18]) of 8.7 µM, a GI50 (HCT-116 [19]) of 3.7 µM and a GI50 (MDA-MB-435 [20]) of 27 µM. The IC50 (Tubulin [21]) was 24 µM and the inhibition (Tubulin (Bos taurus)) was 1.7%.
